Measured values reported in ChEMBL document CHEMBL3576819, “Design, synthesis, biological evaluation and molecular docking studies of phenylpropanoid derivatives as potent anti-hepatitis B virus agents” (Eur J Med Chem, 2015).

What was measured:
Hepatitis B virus [1] = assay: Antiviral activity against Hepatitis B virus infected in human HepG2.2.15 cells assessed as cell survival at 150 uM after 9 days (reference value: 100%); assay type: functional; settings: HepG2 2.2.15, 216 h
Summary of the method: (§1)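 HepG2.2.15 cells (MEM, 10% FBS, 380 µg/ml G418, 37 °C, 5% CO2) seeded at 1×10^5 cells/ml, cultured 24 h, then exposed to various drug concentrations; drug-containing medium renewed every 3 d. OD read at 450 nm after 9 days; percent cell death calculated; CC50 = concentration killing 50% of cells. Means of at least two experiments.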

Hepatitis B virus [2] = assay: Antiviral activity against Hepatitis B virus infected in human HepG2.2.15 cells assessed as inhibition of HBeAg secretion at 150 uM after 3 days by ELISA; assay type: functional; settings: HepG2 2.2.15, 72 h
Summary of the method: (§2)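 HepG2.2.15 cells (MEM, 10% FBS, 380 µg/ml G418) seeded at 1×10^5 cells/ml, held 24 h at 37 °C, then treated with various drug concentrations; medium with drug renewed every 3 d for up to 9 d. Culture medium sampled on days 3, 6 and 9, stored at -20 °C, and assayed for secreted antigen. Lamivudine as positive control; IC50 = 50% inhibition of secretion; means of at least two experiments.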

Hepatitis B virus [3] = assay: Antiviral activity against Hepatitis B virus infected in human HepG2.2.15 cells assessed as inhibition of HBeAg secretion at 300 uM after 3 days by ELISA; assay type: functional; settings: HepG2 2.2.15, 72 h; summary of the method: as §2
Hepatitis B virus [4] = assay: Antiviral activity against Hepatitis B virus infected in human HepG2.2.15 cells assessed as inhibition of HBeAg secretion at 37.5 uM after 6 days by ELISA; assay type: functional; settings: HepG2 2.2.15, 144 h; summary of the method: as §2
[5] = Selectivity index, ratio of CC50 for human HepG2.2.15 cells to IC50 for Hepatitis B virus infected in human HepG2.2.15 cells assessed as inhibition of HBeAg secretion; assay type: functional
Summary of the method: (§3)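 Selectivity index computed as CC50/IC50, with CC50 from cell death of HepG2.2.15 cells after 9 days of treatment (OD 450 nm) and IC50 from 50% inhibition of HBeAg or HBsAg secretion in the same cells; medium with drug renewed every 3 d.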

Hepatitis B virus [6] = assay: Antiviral activity against Hepatitis B virus infected in human HepG2.2.15 cells assessed as inhibition of HBsAg secretion at 75 uM after 9 days by ELISA; assay type: functional; settings: HepG2 2.2.15, 216 h; summary of the method: as §2
Hepatitis B virus [7] = assay: Antiviral activity against Hepatitis B virus infected in human HepG2.2.15 cells assessed as inhibition of HBsAg secretion at 150 uM after 3 days by ELISA; assay type: functional; settings: HepG2 2.2.15, 72 h; summary of the method: as §2
[8] = Selectivity index, ratio of CC50 for human HepG2.2.15 cells to IC50 for Hepatitis B virus infected in human HepG2.2.15 cells assessed as inhibition of HBsAg secretion; assay type: functional; summary of the method: as §3
Hepatitis B virus [9] = assay: Antiviral activity against Hepatitis B virus infected in human HepG2.2.15 cells assessed as inhibition of HBsAg secretion at 75 uM after 6 days by ELISA; assay type: functional; settings: HepG2 2.2.15, 144 h; summary of the method: as §2
Hepatitis B virus [10] = assay: Antiviral activity against Hepatitis B virus infected in human HepG2.2.15 cells assessed as cell survival at 37.5 uM after 9 days (reference value: 100%); assay type: functional; settings: HepG2 2.2.15, 216 h; summary of the method: as §1
Hepatitis B virus [11] = assay: Antiviral activity against Hepatitis B virus infected in human HepG2.2.15 cells assessed as inhibition of HBsAg secretion at 37.5 uM after 6 days by ELISA; assay type: functional; settings: HepG2 2.2.15, 144 h; summary of the method: as §2
Hepatitis B virus [12] = assay: Antiviral activity against Hepatitis B virus infected in human HepG2.2.15 cells assessed as inhibition of HBsAg secretion at 300 uM after 3 days by ELISA; assay type: functional; settings: HepG2 2.2.15, 72 h; summary of the method: as §2
Hepatitis B virus [13] = assay: Antiviral activity against Hepatitis B virus infected in human HepG2.2.15 cells assessed as inhibition of HBsAg secretion at 75 uM after 3 days by ELISA; assay type: functional; settings: HepG2 2.2.15, 72 h; summary of the method: as §2
Hepatitis B virus [14] = assay: Antiviral activity against Hepatitis B virus infected in human HepG2.2.15 cells assessed as inhibition of HBeAg secretion at 150 uM after 6 days by ELISA; assay type: functional; settings: HepG2 2.2.15, 144 h; summary of the method: as §2
Hepatitis B virus [15] = assay: Antiviral activity against Hepatitis B virus infected in human HepG2.2.15 cells assessed as inhibition of HBsAg secretion at 300 uM after 9 days by ELISA; assay type: functional; settings: HepG2 2.2.15, 216 h; summary of the method: as §2
Hepatitis B virus [16] = assay: Antiviral activity against Hepatitis B virus infected in human HepG2.2.15 cells assessed as cell survival at 300 uM after 9 days (reference value: 100%); assay type: functional; settings: HepG2 2.2.15, 216 h; summary of the method: as §1
Hepatitis B virus [17] = assay: Antiviral activity against Hepatitis B virus infected in human HepG2.2.15 cells assessed as inhibition of HBsAg secretion by ELISA; assay type: functional, organism-based; settings: HepG2 2.2.15; summary of the method: as §2
Hepatitis B virus [18] = assay: Antiviral activity against Hepatitis B virus infected in human HepG2.2.15 cells assessed as inhibition of HBeAg secretion at 75 uM after 6 days by ELISA; assay type: functional; settings: HepG2 2.2.15, 144 h; summary of the method: as §2
Hepatitis B virus [19] = assay: Antiviral activity against Hepatitis B virus infected in human HepG2.2.15 cells assessed as inhibition of HBeAg secretion at 37.5 uM after 3 days by ELISA; assay type: functional; settings: HepG2 2.2.15, 72 h; summary of the method: as §2
Hepatitis B virus [20] = assay: Antiviral activity against Hepatitis B virus infected in human HepG2.2.15 cells assessed as inhibition of HBeAg secretion at 150 uM after 9 days by ELISA; assay type: functional; settings: HepG2 2.2.15, 216 h; summary of the method: as §2
Hepatitis B virus [21] = assay: Antiviral activity against Hepatitis B virus infected in human HepG2.2.15 cells assessed as inhibition of HBeAg secretion by ELISA; assay type: functional, organism-based; settings: HepG2 2.2.15; summary of the method: as §2
Hepatitis B virus [22] = assay: Antiviral activity against Hepatitis B virus infected in human HepG2.2.15 cells assessed as cell survival at 75 uM after 9 days (reference value: 100%); assay type: functional; settings: HepG2 2.2.15, 216 h; summary of the method: as §1
Hepatitis B virus [23] = assay: Antiviral activity against Hepatitis B virus infected in human HepG2.2.15 cells assessed as inhibition of HBeAg secretion at 300 uM after 9 days by ELISA; assay type: functional; settings: HepG2 2.2.15, 216 h; summary of the method: as §2
Hepatitis B virus [24] = assay: Antiviral activity against Hepatitis B virus infected in human HepG2.2.15 cells assessed as inhibition of HBsAg secretion at 150 uM after 6 days by ELISA; assay type: functional; settings: HepG2 2.2.15, 144 h; summary of the method: as §2
Hepatitis B virus [25] = assay: Antiviral activity against Hepatitis B virus infected in human HepG2.2.15 cells assessed as inhibition of HBsAg secretion at 300 uM after 6 days by ELISA; assay type: functional; settings: HepG2 2.2.15, 144 h; summary of the method: as §2
Hepatitis B virus [26] = assay: Antiviral activity against Hepatitis B virus infected in human HepG2.2.15 cells assessed as inhibition of HBeAg secretion at 300 uM after 6 days by ELISA; assay type: functional; settings: HepG2 2.2.15, 144 h; summary of the method: as §2
Hepatitis B virus [27] = assay: Antiviral activity against Hepatitis B virus infected in human HepG2.2.15 cells assessed as inhibition of HBsAg secretion at 37.5 uM after 9 days by ELISA; assay type: functional; settings: HepG2 2.2.15, 216 h; summary of the method: as §2
Hepatitis B virus [28] = assay: Antiviral activity against Hepatitis B virus infected in human HepG2.2.15 cells assessed as inhibition of HBsAg secretion at 37.5 uM after 3 days by ELISA; assay type: functional; settings: HepG2 2.2.15, 72 h; summary of the method: as §2
[29] = Cytotoxicity against human HepG2.2.15 cells assessed as cell death after 9 days by MTT assay; assay type: cell-based, HepG2 2.2.15; summary of the method: as §1
Hepatitis B virus [30] = assay: Antiviral activity against Hepatitis B virus infected in human HepG2.2.15 cells assessed as inhibition of HBeAg secretion at 75 uM after 9 days by ELISA; assay type: functional; settings: HepG2 2.2.15, 216 h; summary of the method: as §2
Hepatitis B virus [31] = assay: Antiviral activity against Hepatitis B virus infected in human HepG2.2.15 cells assessed as inhibition of HBsAg secretion at 150 uM after 9 days by ELISA; assay type: functional; settings: HepG2 2.2.15, 216 h; summary of the method: as §2
Hepatitis B virus [32] = assay: Antiviral activity against Hepatitis B virus infected in human HepG2.2.15 cells assessed as inhibition of HBeAg secretion at 75 uM after 3 days by ELISA; assay type: functional; settings: HepG2 2.2.15, 72 h; summary of the method: as §2
Hepatitis B virus [33] = assay: Antiviral activity against Hepatitis B virus infected in human HepG2.2.15 cells assessed as inhibition of HBeAg secretion at 37.5 uM after 9 days by ELISA; assay type: functional; settings: HepG2 2.2.15, 216 h; summary of the method: as §2

COc1cc(/C=C/C(=O)O/N=C/c2cccs2)cc2c1OCO2
viability at 150 µM (Hepatitis B virus [1]): 97.5% | inhibition at 150 µM (Hepatitis B virus [2]): 33.8% | inhibition at 300 µM (Hepatitis B virus [3]): 41.9% | inhibition at 37.5 µM (Hepatitis B virus [4]): 16.1% | Ratio CC50/IC50 [5]: 6.47 | inhibition at 75 µM (Hepatitis B virus [6]): 56.1% | inhibition at 150 µM (Hepatitis B virus [7]): 46.6% | Ratio CC50/IC50 [8]: 9.1 | inhibition at 75 µM (Hepatitis B virus [9]): 37.4% | viability at 37.5 µM (Hepatitis B virus [10]): 119% | inhibition at 37.5 µM (Hepatitis B virus [11]): 23.3% | inhibition at 300 µM (Hepatitis B virus [12]): 59.3% | inhibition at 75 µM (Hepatitis B virus [13]): 35.5% | inhibition at 150 µM (Hepatitis B virus [14]): 40% | inhibition at 300 µM (Hepatitis B virus [15]): 77.9% | viability at 300 µM (Hepatitis B virus [16]): 95.6% | IC50 (Hepatitis B virus [17]): 74.4 µM | inhibition at 75 µM (Hepatitis B virus [18]): 33.8% | inhibition at 37.5 µM (Hepatitis B virus [19]): 12.7% | inhibition at 150 µM (Hepatitis B virus [20]): 57.9% | IC50 (Hepatitis B virus [21]): 105 µM | viability at 75 µM (Hepatitis B virus [22]): 107% | inhibition at 300 µM (Hepatitis B virus [23]): 65.8% | inhibition at 150 µM (Hepatitis B virus [24]): 50.7% | inhibition at 300 µM (Hepatitis B virus [25]): 67.3% | inhibition at 300 µM (Hepatitis B virus [26]): 51.1% | inhibition at 37.5 µM (Hepatitis B virus [27]): 29.7% | inhibition at 37.5 µM (Hepatitis B virus [28]): 19.1% | CC50 at 216 h [29]: 677 µM | inhibition at 75 µM (Hepatitis B virus [30]): 48.9% | inhibition at 150 µM (Hepatitis B virus [31]): 68.2% | inhibition at 75 µM (Hepatitis B virus [32]): 25.6% | inhibition at 37.5 µM (Hepatitis B virus [33]): 29.2%
